Measured values: ChEMBL document CHEMBL4145669 (J Med Chem, 2018)
Square brackets hold non-standard residues; d marks the D form. Peptide text beside a SMILES is read from it. hPhe = N[C@@H](CCc1ccccc1)C(=O)O; Nle = CCCC[C@H](N)C(=O)O; Dap = NC[C@H](N)C(=O)O

Columns and labels:
Melanocortin receptor 4 = Melanocortin receptor 4 (Mus musculus, UniProt P56450); experiment: Antagonist activity at mouse MC4R expressed in HEK293 cells assessed as reduction in NDP-MSH-induced response incubated for 2 hrs by AlphaScreen cAMP assay based Schild analysis; assay type: functional, cell-based; conditions: read-out: pA2 (converted)
[1] = biological target: Melanocortin receptor 5 (Mus musculus) (UniProt P41149); experiment: Inverse agonist activity at mouse MC5R expressed in HEK293 cells at 100 uM incubated for 2 hrs by AlphaScreen cAMP assay; assay type: functional, cell-based
Outline: (§1)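 In the mouse MC5R HEK293 stable line, cells in IBMX-containing stimulation buffer with anti-cAMP acceptor beads were exposed to compound at up to 100 μM for 2 h at room temperature in the dark. Donor beads/biotinylated cAMP were then added for 2 h before AlphaScreen reading. Signal was normalized to basal response to give a percent difference from basal. Duplicate wells, ≥3 independent experiments.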

[2] = biological target: Melanocyte-stimulating hormone receptor (Mus musculus, UniProt Q01727); experiment: Agonist activity at mouse MC1R expressed in HEK293 cells incubated for 2 hrs by AlphaScreen cAMP assay; assay type: functional, cell-based
Outline: (§2)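 HEK293 cells stably expressing mouse MC1R, about 90% confluent, were detached with Versene and suspended at 10,000 cells/μL in stimulation buffer (HBSS, 0.5 mM IBMX, 5 mM HEPES, 0.1% BSA, pH 7.4) with anti-cAMP acceptor beads. Compound was added for 2 h at room temperature in the dark, then donor beads/biotinylated cAMP in lysis buffer for 2 h, followed by AlphaScreen read. Doses went up to 100 μM in duplicate wells, ≥3 experiments. EC50 came from nonlinear regression, with efficacy as a percent of NDP-MSH.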

Melanocortin receptor 3 = Melanocortin receptor 3 (Mus musculus, UniProt P33033); experiment: Antagonist activity at mouse MC3R expressed in HEK293 cells assessed as reduction in NDP-MSH-induced response incubated for 2 hrs by AlphaScreen cAMP assay based Schild analysis; assay type: functional, cell-based; conditions: read-out: pA2 (converted)
Mus musculus = organism: Mus musculus; experiment: Selectivity index, ratio of pA2 for antagonist activity at mouse MC3R expressed in HEK293 cells to pA2 for antagonist activity at mouse MC4R expressed in HEK293 cells; assay type: cell-based
[3] = biological target: Melanocortin receptor 3 (Mus musculus) (UniProt P33033); experiment: Agonist activity at mouse MC3R expressed in HEK293 cells at 100 uM incubated for 2 hrs by AlphaScreen cAMP assay relative to untreated control; assay type: functional, cell-based
[4] = biological target: Melanocyte-stimulating hormone receptor (Mus musculus) (UniProt Q01727); experiment: Agonist activity at mouse MC1R expressed in HEK293 cells at 100 uM incubated for 2 hrs by AlphaScreen cAMP assay relative to NDP-MSH; assay type: functional, cell-based; outline: as §2
Melanocortin receptor 5 = Melanocortin receptor 5 (Mus musculus, UniProt P41149); experiment: Inverse agonist activity at mouse MC5R expressed in HEK293 cells incubated for 2 hrs by AlphaScreen cAMP assay; assay type: functional, cell-based; outline: as §1
[5] = biological target: Melanocortin receptor 4 (Mus musculus) (UniProt P56450); experiment: Agonist activity at mouse MC4R expressed in HEK293 cells at 100 uM incubated for 2 hrs by AlphaScreen cAMP assay relative to untreated control; assay type: functional, cell-based
[6] = biological target: Melanocortin receptor 4 (Mus musculus) (UniProt P56450); experiment: Potency index, ratio of pA2 for test compound to pA2 for AGRP for antagonist activity at mouse MC4R expressed in HEK293 cells assessed as reduction in NDP-MSH-induced response incubated for 2 hrs by AlphaScreen cAMP assay based Schild analysis; assay type: functional, cell-based

Chain of Melanocortin receptor 4 (Mus musculus) (P56450 whole entry): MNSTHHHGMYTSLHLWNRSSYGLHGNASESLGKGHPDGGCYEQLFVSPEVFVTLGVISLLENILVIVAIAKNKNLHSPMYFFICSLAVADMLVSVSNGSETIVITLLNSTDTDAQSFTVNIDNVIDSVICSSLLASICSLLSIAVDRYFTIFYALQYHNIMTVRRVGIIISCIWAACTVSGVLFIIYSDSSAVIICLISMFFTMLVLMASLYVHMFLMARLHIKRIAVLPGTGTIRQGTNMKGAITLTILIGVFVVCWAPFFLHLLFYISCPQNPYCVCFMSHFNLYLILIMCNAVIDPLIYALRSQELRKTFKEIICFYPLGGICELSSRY
Chain of Melanocyte-stimulating hormone receptor (Q01727 whole entry): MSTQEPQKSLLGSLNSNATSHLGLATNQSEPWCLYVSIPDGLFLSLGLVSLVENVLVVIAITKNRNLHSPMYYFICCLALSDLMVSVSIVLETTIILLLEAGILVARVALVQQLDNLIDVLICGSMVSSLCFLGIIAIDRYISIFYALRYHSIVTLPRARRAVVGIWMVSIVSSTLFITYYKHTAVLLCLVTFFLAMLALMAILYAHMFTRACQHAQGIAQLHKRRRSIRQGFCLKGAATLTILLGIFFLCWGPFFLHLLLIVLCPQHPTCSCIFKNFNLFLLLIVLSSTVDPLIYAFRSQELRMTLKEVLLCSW
Chain of Melanocyte-stimulating hormone receptor (Mus musculus) (Q01727 whole entry, looked up): as the sequence (Q01727 whole entry) above
Chain of Melanocortin receptor 3 (Mus musculus) (P33033 whole entry): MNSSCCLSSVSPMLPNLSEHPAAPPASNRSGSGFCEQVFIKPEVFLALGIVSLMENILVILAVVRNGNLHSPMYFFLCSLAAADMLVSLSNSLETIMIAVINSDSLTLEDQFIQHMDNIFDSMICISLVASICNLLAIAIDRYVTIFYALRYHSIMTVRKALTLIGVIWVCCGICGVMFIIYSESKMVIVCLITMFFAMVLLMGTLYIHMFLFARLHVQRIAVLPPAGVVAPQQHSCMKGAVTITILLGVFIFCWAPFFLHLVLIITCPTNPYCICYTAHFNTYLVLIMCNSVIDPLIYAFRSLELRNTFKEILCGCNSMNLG
Chain of Melanocortin receptor 3 (P33033 whole entry): as above
Chain of Melanocortin receptor 5 (P41149 whole entry): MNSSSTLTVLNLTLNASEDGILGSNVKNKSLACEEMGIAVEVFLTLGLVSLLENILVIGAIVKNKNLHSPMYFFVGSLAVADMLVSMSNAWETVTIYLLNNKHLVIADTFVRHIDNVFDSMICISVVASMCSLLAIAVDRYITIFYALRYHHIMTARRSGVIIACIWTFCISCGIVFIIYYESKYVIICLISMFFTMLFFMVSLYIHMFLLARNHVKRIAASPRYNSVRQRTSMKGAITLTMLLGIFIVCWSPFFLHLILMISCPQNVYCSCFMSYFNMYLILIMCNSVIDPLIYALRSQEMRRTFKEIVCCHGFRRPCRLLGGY
Chain of Melanocortin receptor 5 (Mus musculus) (P41149 whole entry): as above
Chain of Melanocortin receptor 4 (P56450 whole entry): as the sequence (P56450 whole entry) above

CCCC[C@@H]1NC(=O)[C@H](CO)NC(=O)[C@H](CN)NC(=O)[C@H](CCc2ccccc2)NC(=O)[C@H](Cc2ccccc2)NC(=O)[C@H](CCCNC(=N)N)NC(=O)[C@@H]2CCCN2C(=O)[C@H]2CCCN2C1=O (cyclo(RF[hPhe][Dap]S[Nle][dP]P))
Kb (Melanocortin receptor 4): 0.316 nM | Activity [1]: < 20% | EC50 [2]: > 100000 nM | Kb (Melanocortin receptor 3): 200 nM | Ratio (Mus musculus): 630 | Activity [3]: < 20% | Activity [4]: < 20% | EC50 (Melanocortin receptor 5): > 100000 nM | Activity [5]: < 20% | Ratio [6]: 3 to 6
